High-throughput results deposited in PubChem by The Scripps Research Institute Molecular Screening Center.
S1P4 antag = S1P4 receptor antagonists, primary screen, cell-based; Sphingosine 1-phosphate receptor 4 (Homo sapiens), O95977; S1P4-expressing cells, antagonist mode, reporter read-out; inhibition, % at 4.98 µM; actives 0.26% (n = 220,000); in the data active = inhibition above about 29%
Target sequence (O95977 whole entry, looked up): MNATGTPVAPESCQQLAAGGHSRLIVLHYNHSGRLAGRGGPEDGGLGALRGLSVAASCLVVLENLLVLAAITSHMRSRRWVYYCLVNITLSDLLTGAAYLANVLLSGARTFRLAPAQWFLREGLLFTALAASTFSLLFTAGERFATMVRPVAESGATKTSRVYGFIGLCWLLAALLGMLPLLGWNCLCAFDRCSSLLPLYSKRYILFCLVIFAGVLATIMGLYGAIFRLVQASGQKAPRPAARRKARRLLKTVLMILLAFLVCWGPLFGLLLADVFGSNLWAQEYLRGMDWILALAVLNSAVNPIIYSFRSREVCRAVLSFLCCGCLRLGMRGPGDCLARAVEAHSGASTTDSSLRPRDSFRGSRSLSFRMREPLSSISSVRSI
NPY Y2 blocker = NPY-Y2 receptor antagonists, primary screen, cell-based; actives 0.99% (n = 140,000); inhibition, % at 2.7 µM; Neuropeptide Y receptor type 2 (Homo sapiens), P49146; NPY-Y2 expressing cells, antagonist mode; in the data active = inhibition above about 17%
NPY1 pot ag = NPY-Y1 receptor potentiators or agonists, primary screen, cell-based; NPY-Y1 expressing cells, potentiator/agonist activation; activation, % at 3.6 µM; actives 0.37% (n = 220,000); in the data active = activation above about 33%, passing the limit was not always enough;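 also: cells stimulated with NPY at EC10 then isoproterenol at EC100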
Target sequence (P25929 whole entry, looked up): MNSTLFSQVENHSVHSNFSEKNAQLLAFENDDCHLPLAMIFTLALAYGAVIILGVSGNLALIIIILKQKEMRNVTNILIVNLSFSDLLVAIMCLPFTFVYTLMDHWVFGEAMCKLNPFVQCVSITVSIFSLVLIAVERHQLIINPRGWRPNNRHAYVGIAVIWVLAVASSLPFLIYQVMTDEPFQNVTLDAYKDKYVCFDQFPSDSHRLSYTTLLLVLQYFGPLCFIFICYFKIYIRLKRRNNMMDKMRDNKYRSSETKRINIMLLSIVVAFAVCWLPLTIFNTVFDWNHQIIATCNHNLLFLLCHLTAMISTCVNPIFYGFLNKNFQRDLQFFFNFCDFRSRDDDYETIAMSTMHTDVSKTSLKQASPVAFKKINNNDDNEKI
NPY-Y2 PAM-ag = NPY-Y2 potentiators or agonists, primary screen, cell-based. cells expressing NPY-Y2, potentiator/agonist read-out. activation, % at 3.6 µM. actives 0.45% (n = 220,000); in the data active = activation above about 27%;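 also: cells stimulated with NPY near EC25 plus isoproterenol at EC100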
S1P4 agonist = S1P4 receptor agonists, primary screen, cell-based. S1P4-expressing cell line, agonist reporter assay. activation, % at 4.98 µM. actives 0.35% (n = 220,000); in the data active = activation above about 11%
NPY Y1 blocker = NPY-Y1 receptor antagonists, primary screen, cell-based; Neuropeptide Y receptor type 1 (Homo sapiens), P25929; AID 1040, 2008; inhibition, % at 3.6 µM; actives 1% (n = 200,000); HEK293-CNG Y1 cells, membrane potential fluorescence; NPY at EC95, then isoproterenol;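 active = inhibition above the campaign mean inhibition of all tested compounds plus 3 SD, cut at about 20% in these data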
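Test system: HEK293 cells co-expressing NPY Y1 receptor and cyclic-nucleotide gated channel; Also added: NPY (25 nM), isoproterenol (1 µM), Ro 20-1724 (25 µM); Compound dosing: one concentration, 3.6 µM, in 0.4% DMSO; Timing: dye 3 h, compound 60 min room temperature, stimulation 45 min; Technique: Membrane-potential fluorescent dye readout.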
S1P4 antag cf = S1P4 receptor antagonists, human, confirmation, cell-based | shares compounds with S1P4 antag | S1P4-expressing cell line, antagonist mode, reporter read-out | actives 71% (n = 520) | inhibition, % at 4.98 µM; in the data active = inhibition above about 30%
S1P1 antagonist = S1P1 receptor antagonists, human, counter-screen for S1P4 antagonist project, cell-based; AID 1564, 2009; shares compounds with S1P4 antag; cell-based S1P1 antagonist counterscreen, inhibition; actives 37% (n = 520); inhibition, % at 4.98 µM; in the data active = inhibition above about 40%;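 also: receptor stimulated with S1P near its EC80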
Large screens that a line does not name were inactive (follow-up assays come after a bar, where shown). Sampled rows, rich in hits. Any-hit rate of the full collection: about 2.4%.

Cc1cc(Br)c2c(c1)/C(=C/C(=O)c1cccs1)C(=O)N2	S1P4 antag 35.1 (no result: NPY Y2 blocker) | S1P4 antag cf 68.1 | S1P1 antagonist 42.6
Cn1ccnc1SCC(=O)Nc1ccc2c(c1)OC(F)(F)O2	none (no result: NPY Y2 blocker)
O=C(Nc1nnc(-c2cccs2)o1)C1CC1	S1P4 antag 30.8 (no result: NPY Y2 blocker) | S1P4 antag cf inactive | S1P1 antagonist inactive
CC1CCCCC1NC(=O)CN1C(=O)c2cccc(N)c2C1=O (centres undefined)	S1P4 antag 31.5 (no result: NPY Y2 blocker) | S1P4 antag cf 30.1 | S1P1 antagonist inactive
CCCCN(C)CCCNC(=O)c1cn(CC)c2ccc(S(=O)(=O)N3CCc4ccccc4C3)cc2c1=O	none (no result: NPY Y2 blocker)
O=C(O)C1=C(OCc2ccccc2)C(=O)NCC1	none (no result: NPY Y2 blocker)
CN(C(=O)C(Cl)Cl)c1ccc(OC(=O)c2ccco2)cc1	S1P4 antag 32.6 | S1P4 antag cf 34.4 | S1P1 antagonist inactive
O=C(COC(=O)c1cccc(S(=O)(=O)NCc2ccccc2)c1)NCC1CCCO1 (centres undefined)	none (no result: NPY Y2 blocker)
Cc1ccsc1/C=N/NC(=O)CNC(=O)c1cccc([N+](=O)[O-])c1C	none (no result: NPY Y2 blocker)
O/N=C/c1cc(Br)cs1	none (no result: NPY Y2 blocker, NPY Y1 blocker)
Cc1ccc(C)c(N(C(=O)Cn2nnc3ccccc32)C(C(=O)NCc2ccco2)c2ccncc2)c1 (centres undefined)	S1P4 antag 34.2 | S1P4 antag cf inactive | S1P1 antagonist inactive
CC(C)C(=O)N1CCN(c2ccc(NC(=O)c3ccc([N+](=O)[O-])o3)cc2)CC1	S1P4 antag 69.8 (no result: NPY Y2 blocker) | S1P4 antag cf 88.0 | S1P1 antagonist 66.2
O=C(NCc1ccco1)c1ccc2c(c1)CCO2	S1P4 antag 30.2 (no result: NPY Y2 blocker, NPY Y1 blocker) | S1P4 antag cf inactive | S1P1 antagonist inactive
COc1cc2c(cc1OC)C(Nn1cnnc1)=NC1(CCCC1)C2	none (no result: NPY Y2 blocker, NPY Y1 blocker)
Nc1ccccc1S(=O)(=O)NC1=NCCCCC1	none
CCOC(=O)c1sc(-c2ccc(C(F)(F)F)cc2)nc1O	S1P4 antag 38.1 (no result: NPY Y2 blocker, NPY Y1 blocker) | S1P4 antag cf 33.6 | S1P1 antagonist inactive
O=[N+]([O-])c1ccc(Sc2cccc[n+]2[O-])c2nonc12	S1P4 antag 90.7 (no result: NPY Y2 blocker, NPY Y1 blocker) | S1P4 antag cf 114.0 | S1P1 antagonist inactive
COc1ccc(-c2csc3nc(C)nc(N4CCN(C(C)=O)CC4)c23)cc1OC	none (no result: NPY Y2 blocker)
CC(=O)N(Cc1ccco1)C1(C(=O)NC2CCCCC2)CCCCC1	none
Cc1ccc(S(=O)(=O)c2cnc(-c3ccccc3)nc2N2CCN(C)CC2)cc1	none (no result: NPY Y2 blocker)
COc1cc(NC(=O)CN(c2ccc(C)cc2)S(=O)(=O)c2c(C)nn(C)c2C)cc(OC)c1	none
CCOC(=O)c1sc(-c2cccc(C(F)(F)F)c2)nc1O	none (no result: NPY Y2 blocker, NPY Y1 blocker)
N#Cc1ccc(/C=C/C(=O)c2ccccc2)cc1	S1P4 antag 86.3 (no result: NPY Y2 blocker, NPY Y1 blocker) | S1P4 antag cf 89.9 | S1P1 antagonist inactive
Cc1cc(C)nc(NC(=O)c2ccc(Cl)c([N+](=O)[O-])c2)n1	none (no result: NPY Y2 blocker, NPY Y1 blocker)
CCOC(=O)c1[nH]c(C(=O)O)c(OC(=O)CC)c1C	none (no result: NPY Y2 blocker, NPY Y1 blocker)
N#C/C(=C\c1ccccn1)c1nc2ccccc2s1	S1P4 antag 74.2 (no result: NPY Y2 blocker) | S1P4 antag cf 35.6 | S1P1 antagonist 43.0
CN(C)c1ccc(C(=O)c2ccc(N(C)C)c3ccccc23)cc1	S1P4 antag 34.1 | S1P4 antag cf 50.3 | S1P1 antagonist 60.2
CCN(c1ccccc1)P(=O)(Nc1ccccc1)Nc1ccccc1	none (no result: NPY Y2 blocker, NPY Y1 blocker)
CCCCNC(=O)CN1C(=O)c2cccc(N)c2C1=O	S1P4 antag 38.8 (no result: NPY Y2 blocker) | S1P4 antag cf inactive | S1P1 antagonist inactive
COc1cc(CNCCO)cc(Cl)c1OCc1ccc(Cl)cc1Cl	S1P4 antag 31.1 (no result: NPY Y2 blocker) | S1P4 antag cf 50.6 | S1P1 antagonist 64.0
OC(CNCCc1ccccc1)COc1ccc(OCC(O)CNCCc2ccccc2)cc1 (centres undefined)	S1P4 antag 32.4 (no result: NPY Y2 blocker, NPY Y1 blocker) | S1P4 antag cf 55.2 | S1P1 antagonist inactive
CCc1ccc2c(c1)/C(=C/C(=O)c1cccs1)C(=O)N2	S1P4 antag 66.4 | S1P4 antag cf 109.2 | S1P1 antagonist 78.1
CCOC(=O)N(NC(=O)C(O)(C(C)C)C(C)C)c1ccccc1	none (no result: NPY Y2 blocker)
O=C(Nc1ccc(N2CCN(C(=O)c3ccccc3)CC2)cc1)c1ccc([N+](=O)[O-])o1	S1P4 antag 83.8 (no result: NPY Y2 blocker) | S1P4 antag cf 116.5 | S1P1 antagonist 77.1
N#Cc1nc(COc2ccccc2)oc1N1CCCCC1	none
CN(C)CCNC(=S)Nc1ccc(Br)cc1	none
CC(C)CC(=O)NC(=S)Nc1ccc(S(=O)(=O)N2CCCC2)cc1	none (no result: NPY Y2 blocker)
Cc1cc(NC(=O)c2ccc([N+](=O)[O-])o2)ccc1NC(=O)c1ccco1	S1P4 antag 89.6 (no result: NPY Y2 blocker) | S1P4 antag cf 107.4 | S1P1 antagonist 58.2
Cc1ccccc1NC(=O)c1c(F)c(F)c(F)c(F)c1F	none
Cc1cc(C)cc(NC(=O)c2ccc([N+](=O)[O-])o2)c1	S1P4 antag 62.7 (no result: NPY Y2 blocker) | S1P4 antag cf 88.6 | S1P1 antagonist inactive
CCN(c1ccccc1)S(=O)(=O)c1ccc(OC)c(NC(=O)Cn2cnc3c2c(=O)n(C)c(=O)n3C)c1	none (no result: NPY Y2 blocker)
O=C(COc1ccc(Cl)cc1)NCc1nnc(SCC(=O)N2CCCC2)o1	none (no result: NPY Y2 blocker)
Cc1ccc(C(=O)NC(C#N)=C(Cl)Cl)cc1	S1P4 antag 59.7 (no result: NPY Y2 blocker) | S1P4 antag cf 110.4 | S1P1 antagonist inactive
CCCC(=O)N1CCN(c2ccc(NC(=O)c3ccc([N+](=O)[O-])o3)cc2Cl)CC1	S1P4 antag 87.2 (no result: NPY Y2 blocker) | S1P4 antag cf 99.4 | S1P1 antagonist 48.5
CCCCC(CC)c1nnc(NC(=O)c2cccs2)s1 (centres undefined)	S1P4 antag 29.3 (no result: NPY Y2 blocker) | S1P4 antag cf inactive | S1P1 antagonist inactive
COC(=O)C1CCN(Cc2ccc(OCCCN3CCN(c4ccc([N+](=O)[O-])cc4)CC3)cc2)CC1	none (no result: NPY Y2 blocker)
O=C(COc1ccc(S(=O)(=O)NC2CCCCC2)cc1)N1CCN(c2ccc(F)cc2)CC1	none
CCOC(=O)c1c(C)n(C)c2cc(Br)c(OC)cc12	none (no result: NPY Y2 blocker)
CC(=O)Nc1cccc(C(=O)/C=C/c2ccc(C)cc2)c1	S1P4 antag 45.1 | S1P4 antag cf 55.0 | S1P1 antagonist inactive
COc1ccc(S(=O)(=O)N2CCOCC2)cc1NC(=O)CSc1nnc2c(n1)[nH]c1ccccc12	none (no result: NPY Y2 blocker, NPY Y1 blocker)
Cc1[nH]c2ccccc2c1/C=C/C(=O)c1ccncc1	none (no result: NPY Y2 blocker, NPY Y1 blocker)
